Results from different studies.
Compare with care: the assays were run in different laboratories.
Target: Misshapen-like kinase 1 (MINK1, Homo sapiens, UniProt Q8N4C8)

CCCS(=O)(=O)Nc1ccc(F)c(C(=O)c2c[nH]c3ncc(-c4ccc(Cl)cc4)cc23)c1F — inhibition (enzyme activity; inhibitor; 1 µM): < 20%
CNC(=O)c1ccc(Nc2ncc(C(F)(F)F)c(NCc3nccnc3N(C)S(C)(=O)=O)n2)cc1 — remaining binding (cell-free assay; competition with immobilised ligand; 0.1 µM): 44%
CCN(CC)CCNC(=O)c1c(C)[nH]c(/C=C2\C(=O)Nc3ccc(F)cc32)c1C — inhibition (enzyme activity; inhibitor; 10 µM): 94%
CN(C)C1CCN(CC#Cc2nn(C3CCCC3)c3nc(NCc4ccccc4)ncc23)C1 (stereo not drawn) — inhibition (enzyme activity; inhibitor; FRET; 0.1 µM): 11%
CNC(=O)c1cc(Oc2ccc(NC(=O)Nc3ccc(Cl)c(C(F)(F)F)c3)cc2)ccn1 — inhibition (enzyme activity; inhibitor; 0.3 µM): 14%
FC(F)c1nc2ccccc2n1-c1nc(N2CCOCC2)nc(N2CCOCC2)n1 — remaining activity (enzyme activity; inhibitor; 10 µM): 102%
FC(F)(F)Oc1cccc(-c2cnc3ccc(-c4ccncc4)nn23)c1 — activity vs control (enzyme activity; inhibitor; radiometric; 1 µM): 58%
Oc1cccc(-c2nc(N3CCOCC3)c3oc4ncccc4c3n2)c1 — remaining activity (enzyme activity; inhibitor; 10 µM): 116%
Cc1nc(C2CCN(C(=O)c3ccc(OC(F)(F)F)cc3N)CC2)c2ncc(N3CCN(C)CC3)cc2n1 — remaining binding (cell-free assay; competition with immobilised ligand; 1 µM): 93%
O=C1NC(=O)c2cc(Nc3ccc(F)cc3)c(Nc3ccc(F)cc3)cc21 — remaining signal (cell-free assay; 0.5 µM): 99%
Cn1nc(C(=O)NCc2ccc(C(=O)O)cc2)cc1-c1ccc2[nH]ccc2c1 — remaining binding (cell-free assay; competition with immobilised ligand; 0.1 µM): 95%
O=C(Nc1cnn(-c2csc(C(=O)NC3COC3)c2)c1)Nc1c(F)cccc1Cl — remaining activity (enzyme activity; inhibitor; 5 µM): 62.2%
NS(=O)(=O)c1cc(NC(=O)Cc2ccccc2)ccc1Oc1cccc(Cl)c1 — remaining binding (cell-free assay; competition with immobilised ligand; 1 µM): 90%
CS(=O)(=O)CCNCc1ccc(-c2ccc3ncnc(Nc4ccc(OCc5cccc(F)c5)c(Cl)c4)c3c2)o1 — remaining signal (cell-free assay; 0.5 µM): 111%
CCCOc1ccc(OC)c(F)c1C(=O)c1ccc(C(=O)N[C@@H]2CNC[C@H]2NC(=O)c2ccc3[nH]ncc3c2)cc1 — remaining activity (enzyme activity; inhibitor; 10 µM): 96%
CC(C)(C)c1nc(-c2cccc(NS(=O)(=O)c3c(F)cccc3F)c2F)c(-c2ccnc(N)n2)s1 — remaining activity (enzyme activity; inhibitor; radiometric; 1 µM): 100%
Cc1sc(C(=O)NC2COC2)cc1-n1cc(NC(=O)Nc2c(F)cccc2Cl)cn1 — remaining activity (enzyme activity; inhibitor; 10 µM): 102%
COc1cc(-c2cc(-c3ccc(N4CCNCC4)cc3)cnc2N)cc(OC)c1OC — inhibition (enzyme activity; inhibitor; 1 µM): 89%
C[C@@H]1CN(c2cc(-c3n[nH]c4ccc(OC5(C)CC5)cc34)ncn2)C[C@H](C)O1 — remaining binding (cell-free assay; competition with immobilised ligand; 0.1 µM): 84%
COc1ccc(COc2ccc(Cc3cnc(N)nc3N)cc2OC)cc1 — remaining signal (cell-free assay; 0.5 µM): 86.5%
CN1CC(Oc2cnc(C#N)cc2-c2ccn3nc(NC(=O)C4CC4)cc3c2)C1 — inhibition (enzyme activity; inhibitor; 1 µM): 13%
COc1cc(-c2cn(C3CCc4c(F)cccc4N(CC(F)(F)F)C3=O)nn2)ccc1-n1cnc(C)c1 (stereo not drawn) — remaining binding (cell-free assay; competition with immobilised ligand; 1 µM): 84%
Cc1ccc(NC(=O)c2ccc(C)c(C(F)(F)F)c2)cc1C#Cc1nn(C2CCC(O)CC2)c2ncnc(N)c12 (stereo not drawn) — remaining signal (cell-free assay; 10 µM): 25%
COc1cc2ncnc(Nc3ccc(Oc4ccccc4)c(C)c3C)c2cc1OC — inhibition (enzyme activity; inhibitor; 1 µM): -1%
CC(C)(O)[C@H]1CC[C@H](Nc2ccc3ncc(-c4cccc(C(F)(F)F)c4)n3n2)CC1 — remaining activity (enzyme activity; inhibitor; 1 µM): 97%
O=C(NCc1ncc(C(F)(F)F)cc1Cl)c1ccc2c(c1)C1(CCS(=O)(=O)CC1)[C@@H](C1CC1)N2S(=O)(=O)c1ccc(F)cc1 — remaining binding (cell-free assay; competition with immobilised ligand; 1 µM): 85%
COc1cc(Nc2cnc(C#N)c(O[C@H](C)CN(C)C)n2)ncc1-c1cnn(C)c1 — remaining activity (enzyme activity; inhibitor; radiometric; 10 µM): 67%
Cc1ccc(Nc2nccc(N(C)c3ccc4c(C)n(C)nc4c3)n2)cc1S(N)(=O)=O — inhibition (enzyme activity; inhibitor; 0.3 µM): 23%
CCCOc1ccc([C@@H]2[C@@H](C(=O)O)[C@H](c3ccc4c(c3)OCO4)CN2CC(=O)Nc2c(CC)cccc2CC)cc1 — remaining binding (cell-free assay; competition with immobilised ligand; 1 µM): 78%
Cc1cnc(NC2CCOCC2)nc1-n1cnc(C(=O)NC(CN)c2cc(F)cc(Cl)c2)c1 (stereo not drawn) — remaining activity (enzyme activity; inhibitor; radiometric; 1 µM): 103%
